Data: ChEMBL document CHEMBL1921792, “Synthesis and anticonvulsant activity of trans- and cis-2-(2,6-dimethylphenoxy)-N-(2- or 4-hydroxycyclohexyl)acetamides and their amine analogs” (Bioorg Med Chem, 2011)
Calls of active or inactive are those of the source. No cut-off for these calls is given here.

Legend:
[1] = tested on: Mus musculus; experiment: Anticonvulsant activity in ip dosed mouse assessed as protection against maximal electric shock-induced seizures; format: functional; conditions: Mus musculus, ip; read-out: ED50
[2] = Neurotoxicity in ip dosed mouse assessed as inability to maintain equilibrium on rotarod by rotarod test; format: toxicity, organism-based; conditions: in vivo
Procedure, shortened: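 Mice dosed ip with a suspension in 0.5% methylcellulose, then placed on a 1 inch knurled plastic rod rotating at 6 rpm. Toxicity = failure to keep equilibrium for at least 1 min in each of three trials.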

[3] = Neurotoxicity in po dosed rat assessed as neurological deficit […]; format: toxicity, organism-based; conditions: in vivo
Procedure, shortened: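 Rats dosed orally with a suspension in 0.5% methylcellulose. Neurological deficit judged by ataxia and loss of placing response and muscle tone.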

[4] = tested on: Rattus norvegicus; experiment: Anticonvulsant activity in po dosed rat assessed as protection against maximal electric shock-induced seizures; format: functional
[5] = species on record: Mus musculus; experiment: Protective index, ratio of TD50 for neurotoxicity in mouse to ED50 for inhibition of maximal electroshock-induced seizures in mouse; format: functional
[6] = tested on: N1E-115; experiment: Blockade of voltage-gated sodium channel in mouse N1E-115 cells assessed as stimulation at 100 umol at -90 mV holding potential by whole-cell patch clamp electrophysiological assay relative to control; format: cell-based
Procedure, shortened: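 Whole-cell patch clamp with borosilicate glass electrodes on single cultured N1E-115 neuroblastoma cells. Compound at 100 µmol, holding potential -90 mV. Voltage-dependent sodium current expressed as % of control stimulation (no compound). Results from 5–8 cells averaged with SEM; significance by Student's t-test.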

[7] = species on record: Rattus norvegicus; experiment: Protective index, ratio of TD50 for neurotoxicity in rat to ED50 for inhibition of maximal electroshock-induced seizures in rat; format: functional
[8] = tested on: Mus musculus; experiment: Neurotoxicity in mouse assessed as inability to maintain equilibrium on rotarod at 30 mg/kg, ip after 4 hrs by rotarod test; format: toxicity, organism-based; parameters: dose 30 mg/kg, route intraperitoneal; conditions: in vivo
Procedure, shortened: (§1)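 Drug given ip to mice as a suspension in 0.5% methylcellulose. At the stated time after dosing, each mouse was placed on a 1 inch knurled rod turning at 6 rpm. Neurotoxicity = inability to stay balanced at least 1 min in each of three trials. Scored as animals toxic/animals tested in small groups.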

[9] = tested on: Mus musculus; experiment: Anticonvulsant activity against subcutaneous pentylenetetrazole-induced seizures in mouse at 100 mg/kg, ip after 0.5 hrs; format: functional, organism-based; parameters: dose 100 mg/kg
Procedure, shortened: (§2)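 Phase I screen in mice. Compound given ip as a suspension in 0.5% methylcellulose, read at 30 min and 4 h. Pentylenetetrazole 85 mg/kg in 0.9% NaCl was injected sc into the posterior midline and animals watched ≥30 min. Protection meant no clonic spasm lasting ≥5 s. Groups of 1–8 animals; result is protected/tested.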

[10] = tested on: Mus musculus; experiment: Anticonvulsant activity in mouse assessed as protection against maximal electric shock-induced seizures at 30 mg/kg, ip after 4 hrs; format: functional, organism-based; parameters: dose 30 mg/kg
Procedure, shortened: (§3)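 Phase I maximal electroshock screen in mice. Compound given ip as a suspension in 0.5% methylcellulose at 30, 100 or 300 mg/kg, tested at 30 min and 4 h. Small groups (1–8); result is number protected/number tested.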

[11] = tested on: Mus musculus; experiment: Neurotoxicity in mouse assessed as inability to maintain equilibrium on rotarod at 30 mg/kg, ip after 0.5 hrs by rotarod test; format: toxicity, organism-based; parameters: dose 30 mg/kg, route intraperitoneal; conditions: in vivo; procedure, shortened: as §1
[12] = tested on: Mus musculus; experiment: Neurotoxicity in mouse assessed as inability to maintain equilibrium on rotarod at 100 mg/kg, ip after 0.5 hrs by rotarod test; format: toxicity, organism-based; parameters: dose 100 mg/kg, route intraperitoneal; conditions: in vivo; procedure, shortened: as §1
[13] = tested on: Mus musculus; experiment: Anticonvulsant activity against subcutaneous pentylenetetrazole-induced seizures in mouse at 30 mg/kg, ip after 0.5 hrs; format: functional, organism-based; parameters: dose 30 mg/kg; procedure, shortened: as §2
[14] = tested on: Mus musculus; experiment: Anticonvulsant activity against subcutaneous pentylenetetrazole-induced seizures in mouse at 30 mg/kg, ip after 4 hrs; format: functional, organism-based; parameters: dose 30 mg/kg; procedure, shortened: as §2
[15] = tested on: Mus musculus; experiment: Anticonvulsant activity in mouse assessed as protection against maximal electric shock-induced seizures at 30 mg/kg, ip after 0.5 hrs; format: functional, organism-based; parameters: dose 30 mg/kg; procedure, shortened: as §3
[16] = tested on: Mus musculus; experiment: Anticonvulsant activity in mouse assessed as protection against maximal electric shock-induced seizures at 300 mg/kg, ip after 4 hrs; format: functional, organism-based; parameters: dose 300 mg/kg; procedure, shortened: as §3
[17] = tested on: Mus musculus; experiment: Neurotoxicity in mouse assessed as inability to maintain equilibrium on rotarod at 100 mg/kg, ip after 4 hrs by rotarod test; format: toxicity, organism-based; parameters: dose 100 mg/kg, route intraperitoneal; conditions: in vivo; procedure, shortened: as §1
[18] = tested on: Mus musculus; experiment: Anticonvulsant activity against subcutaneous pentylenetetrazole-induced seizures in mouse at 100 mg/kg, ip after 4 hrs; format: functional, organism-based; parameters: dose 100 mg/kg; procedure, shortened: as §2
[19] = tested on: Mus musculus; experiment: Anticonvulsant activity against subcutaneous pentylenetetrazole-induced seizures in mouse at 300 mg/kg, ip after 4 hrs; format: functional, organism-based; parameters: dose 300 mg/kg; procedure, shortened: as §2
[20] = tested on: Mus musculus; experiment: Anticonvulsant activity in mouse assessed as protection against maximal electric shock-induced seizures at 300 mg/kg, ip after 0.5 hrs; format: functional, organism-based; parameters: dose 300 mg/kg; procedure, shortened: as §3
[21] = tested on: Mus musculus; experiment: Neurotoxicity in mouse assessed as inability to maintain equilibrium on rotarod at 300 mg/kg, ip after 4 hrs by rotarod test; format: toxicity, organism-based; parameters: dose 300 mg/kg, route intraperitoneal; conditions: in vivo; procedure, shortened: as §1
[22] = tested on: Mus musculus; experiment: Anticonvulsant activity against subcutaneous pentylenetetrazole-induced seizures in mouse at 300 mg/kg, ip after 0.5 hrs; format: functional, organism-based; parameters: dose 300 mg/kg; procedure, shortened: as §2
[23] = tested on: Mus musculus; experiment: Anticonvulsant activity in mouse assessed as protection against maximal electric shock-induced seizures at 100 mg/kg, ip after 4 hrs; format: functional, organism-based; parameters: dose 100 mg/kg; procedure, shortened: as §3
[24] = tested on: Mus musculus; experiment: Neurotoxicity in mouse assessed as inability to maintain equilibrium on rotarod at 300 mg/kg, ip after 0.5 hrs by rotarod test; format: toxicity, organism-based; parameters: dose 300 mg/kg, route intraperitoneal; conditions: in vivo; procedure, shortened: as §1
[25] = tested on: Mus musculus; experiment: Anticonvulsant activity in mouse assessed as protection against maximal electric shock-induced seizures at 100 mg/kg, ip after 0.5 hrs; format: functional, organism-based; parameters: dose 100 mg/kg; procedure, shortened: as §3

## O=C1NC(=O)C(c2ccccc2)(c2ccccc2)N1 [PHENYTOIN]
[1]
  ED50: 6.48 mg/kg
[2]
  TD50: 34.5 mg/kg
[3]
  TD50: > 500 mg/kg
[4]
  ED50: 32.2 mg/kg
[5]
  Ratio TD50/ED50: 6.6
[6]
  Activity: 78%
[7]
  Ratio TD50/ED50: >22

## NC(=O)N1c2ccccc2C=Cc2ccccc21
[6]
  Activity: 78%

## Cc1cccc(C)c1OCC(=O)N[C@H]1CCCC[C@H]1O
[8]
  Activity: Non-toxic
[9]
  Activity: inactive
[10]
  Activity: inactive
[11]
  Activity: Non-toxic
[12]
  Activity: Non-toxic
[13]
  Activity: inactive
[14]
  Activity: inactive
[15]
  Activity: inactive
[16]
  Activity: inactive
[17]
  Activity: Non-toxic
[18]
  Activity: inactive
[19]
  Activity: inactive
[20]
  Activity: Active
[21]
  Activity: Non-toxic
[22]
  Activity: Active
[23]
  Activity: inactive

## Cc1cccc(C)c1OCC(=O)N[C@@H]1CCCC[C@@H]1O
[8]
  Activity: Non-toxic
[9]
  Activity: inactive
[10]
  Activity: inactive
[11]
  Activity: Non-toxic
[12]
  Activity: Non-toxic
[13]
  Activity: inactive
[14]
  Activity: inactive
[15]
  Activity: inactive
[24]
  Activity: Non-toxic
[16]
  Activity: inactive
[17]
  Activity: Non-toxic
[18]
  Activity: inactive
[19]
  Activity: inactive
[20]
  Activity: Active
[21]
  Activity: Non-toxic
[22]
  Activity: inactive
[23]
  Activity: inactive

## Cc1cccc(C)c1OCCNC1CCC(O)CC1 (racemic)
[8]
  Activity: Non-toxic
[9]
  Activity: inactive
[10]
  Activity: inactive
[11]
  Activity: Non-toxic
[13]
  Activity: inactive
[14]
  Activity: inactive
[15]
  Activity: inactive
[24]
  Activity: Toxic
[17]
  Activity: Non-toxic
[18]
  Activity: inactive
[23]
  Activity: inactive
[25]
  Activity: Active
